Eight molecules from ChEMBL document CHEMBL1146506, “Sesquiterpene coumarins from Ferula fukanensis and nitric oxide production inhibitory effects” (J Nat Prod, 2004) can be followed below.

In data set [1] the test system is RAW264.7. In words: Inhibition of LPS and INF-gamma-induced NO production in mouse RAW264.7 cells. It is filed as functional, cell-based. In short, it runs like this: (§1)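 Cells seeded at 1.2 × 10^6 cells/mL, preincubated 2 h at 37 °C. Test compound added together with E. coli LPS (100 ng/mL) and recombinant mouse IFN-γ (0.33 ng/mL), then incubated at 37 °C, usually 16 h. Nitrite in chilled culture supernatant measured with Griess reagent (1% sulfanilamide in 5% H3PO4, 0.1% naphthylethylenediamine) against NaNO2 standards, read at 550 nm minus 630 nm background.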

The subject of data set [2] is RAW264.7. In words: Inhibition of LPS and INF-gamma-induced NO production in mouse RAW264.7 cells at 10 ug/mL. Type of data set: functional, cell-based. The essentials: as §1
Data set [3] concerns RAW264.7. Nature of the data set: Cytotoxicity against mouse RAW264.7 cells at 10 ug/mL. Type of data set: cell-based. In short, it runs like this:
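MTT assay. Compound given at 0.3–10 µg/mL during LPS/IFN-γ treatment for 24 h.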

Data set [4] concerns RAW264.7. Nature of the data set: Inhibition of LPS and INF-gamma-induced iNOS mRNA expression in mouse RAW264.7 cells by RT-PCR analysis. It is filed as functional, cell-based. In short, it runs like this:
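Cells at 1.2 × 10^6 cells/mL, preincubated 2 h at 37 °C, then test compound added with LPS (100 ng/mL) and IFN-γ (0.33 ng/mL) for about 8 h. Total RNA (250 ng) reverse-transcribed with oligo(dT) primer. iNOS and GAPDH amplified with specific primers for 25 cycles (94 °C 1 min, 60 °C 1 min, 72 °C 1.5 min).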

Active and inactive are the calls of the source. No cut-off for these calls is given here.

One may read the IC50 as the point on the concentration scale where inhibition reaches its midpoint. A high value points to weaker potency. As to `CC(C)=CC(=O)C/C(C)=C/CC[C@@]1(C)Oc2c(c(=O)oc3cc(O)ccc23)[C@@H]1C`, in the data set with RAW264.7 [1], the IC50 turned out to be 24.6 µM.

For `CC(C)=CCC/C(C)=C/CC[C@@]1(C)Oc2c(c(=O)oc3cc(O)ccc23)[C@H]1C`, in the data set with RAW264.7 [2], the result was inactive. Moreover, the Activity result in the data set with RAW264.7 [3] is reported as “Non-toxic”.

For the molecule `CC(C)=CCC/C(C)=C/CC[C@@]1(C)Oc2c(c(=O)oc3cc(O)ccc23)[C@@H]1C`, the result with RAW264.7 [2] was inactive. Moreover, the Activity result with RAW264.7 [3] is “Non-toxic”.

With `CC(C)=CC(=O)C/C(C)=C/CC[C@@]1(C)Oc2c(c(=O)oc3cc(O)ccc23)[C@H]1C` (relative stereo), the IC50 in the data set with RAW264.7 [1] stood at 31.2 µM.

In the data set on RAW264.7 [1], `CC(C)=CC(=O)/C=C(\C)CCC[C@@]1(C)Oc2c(c(=O)oc3cc(O)ccc23)[C@@H]1C` (relative stereo) [FUKANEFUROMARIN A] came in with an IC50 of 13 µM.

Molecule `CC(C)=CC(=O)/C=C(\C)CCC[C@@]1(C)Oc2c(c(=O)oc3cc(O)ccc23)[C@H]1C` (relative stereo) [FUKANEFUROMARIN B] came in with an IC50 in the data set on RAW264.7 [1] of 16.2 µM.

`CC(C)=CC(=O)/C=C(/C)CCC[C@@]1(C)Oc2c(c(=O)oc3cc(O)ccc23)[C@@H]1C` (relative stereo) [FUKANEFUROMARIN C] showed an IC50 in the data set with RAW264.7 [1] of 11.1 µM. Besides, the Activity result in the data set with RAW264.7 [4] was “Dose-dependent effect”.

As for `CC(C)=CC(=O)/C=C(/C)CCC[C@@]1(C)Oc2c(c(=O)oc3cc(O)ccc23)[C@H]1C` (relative stereo) [FUKANEFUROMARIN D], the IC50 with RAW264.7 [1] came out at 8.9 µM. Besides, the Activity entry with RAW264.7 [4] is “Dose-dependent effect”.
